What is called inhibition is the relative decrease from the control value, in per cent. A high value points to a response far below the control. For orientation: IC50 means the concentration at which inhibition is half-maximal. A lower IC50 goes with greater potency.

Assay [1] concerns Prunus dulcis. Description: Inhibition of almond beta-glucosidase at 180 uM using p-nitrophenyl D-glucopyranoside as substrate after 3 mins by UV/Vis spectrophotometric method relative to control. The gist of the method: (§1)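 Compounds were tested at 10, 20, 25, 45, 80, 120 and 180 µM, with percent enzyme inhibition reported at each level. Acarbose served as the positive control. The study ran four experiments per compound, each in triplicate, and reports mean ± S.D. IC50 is the concentration giving 50% inhibition of enzyme activity under the assay conditions, taken from this concentration series.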

In assay [2] the test system is Saccharomyces cerevisiae. Description: Inhibition of Saccharomyces cerevisiae alpha-glucosidase at 180 uM using 4-nitrophenyl D-glucopyranoside as substrate after 3 mins by UV/Vis spectrophotometric method relative to control. The gist of the method: as §1
Assay [3] deals with Prunus dulcis. Put plainly: Inhibition of almond beta-glucosidase at 20 uM using p-nitrophenyl D-glucopyranoside as substrate after 3 mins by UV/Vis spectrophotometric method relative to control. Summed up: as §1
The subject of assay [4] is Prunus dulcis. Description: Inhibition of almond beta-glucosidase at 10 uM using p-nitrophenyl D-glucopyranoside as substrate after 3 mins by UV/Vis spectrophotometric method relative to control. Summed up: as §1
Assay [5] deals with Saccharomyces cerevisiae. Put plainly: Inhibition of Saccharomyces cerevisiae alpha-glucosidase at 25 uM using 4-nitrophenyl D-glucopyranoside as substrate after 3 mins by UV/Vis spectrophotometric method relative to control. Summed up: as §1
Assay [6] deals with Saccharomyces cerevisiae. Description: Inhibition of Saccharomyces cerevisiae alpha-glucosidase at 45 uM using 4-nitrophenyl D-glucopyranoside as substrate after 3 mins by UV/Vis spectrophotometric method relative to control. Summed up: as §1
For assay [7], the system named is Saccharomyces cerevisiae. Put plainly: Inhibition of Saccharomyces cerevisiae alpha-glucosidase at 80 uM using 4-nitrophenyl D-glucopyranoside as substrate after 3 mins by UV/Vis spectrophotometric method relative to control. Summed up:
as §1

The subject of assay [8] is Prunus dulcis. Description: Inhibition of almond beta-glucosidase at 25 uM using p-nitrophenyl D-glucopyranoside as substrate after 3 mins by UV/Vis spectrophotometric method relative to control. Summed up: as §1
Assay [9] concerns Saccharomyces cerevisiae. Description: Inhibition of Saccharomyces cerevisiae alpha-glucosidase at 120 uM using 4-nitrophenyl D-glucopyranoside as substrate after 3 mins by UV/Vis spectrophotometric method relative to control. The gist of the method: as §1
For assay [10], the system named is Prunus dulcis. Put plainly: Inhibition of almond beta-glucosidase at 120 uM using p-nitrophenyl D-glucopyranoside as substrate after 3 mins by UV/Vis spectrophotometric method relative to control. Summed up:
as §1

The test system of assay [11] is Prunus dulcis. Put plainly: Inhibition of almond beta-glucosidase at 45 uM using p-nitrophenyl D-glucopyranoside as substrate after 3 mins by UV/Vis spectrophotometric method relative to control. Summed up:
as §1

Assay [12] has as its system Prunus dulcis. Put plainly: Inhibition of almond beta-glucosidase at 80 uM using p-nitrophenyl D-glucopyranoside as substrate after 3 mins by UV/Vis spectrophotometric method relative to control. The gist of the method:
as §1

Assay [13] relates to Saccharomyces cerevisiae. Put plainly: Inhibition of Saccharomyces cerevisiae alpha-glucosidase at 20 uM using 4-nitrophenyl D-glucopyranoside as substrate after 3 mins by UV/Vis spectrophotometric method relative to control. The gist of the method:
as §1

For assay [14], the system named is Saccharomyces cerevisiae. Put plainly: Inhibition of Saccharomyces cerevisiae alpha-glucosidase at 10 uM using 4-nitrophenyl D-glucopyranoside as substrate after 3 mins by UV/Vis spectrophotometric method relative to control. Summed up:
as §1

Assay [15] in a line: Inhibition of almond beta-glucosidase using p-nitrophenyl D-glucopyranoside as substrate after 3 mins by UV/Vis spectrophotometric method. Also noted: species or system Prunus dulcis. The gist of the method:
as §1

The nature of assay [16]: Inhibition of Saccharomyces cerevisiae alpha-glucosidase using 4-nitrophenyl D-glucopyranoside as substrate after 3 mins by UV/Vis spectrophotometric method. The gist of the method:
as §1

`OC[C@H]1C[C@@H](O)[C@H](O)[C@H](O)[C@H]1CO`: the inhibition in the assay on Prunus dulcis [1] was found to be 33.3%; in the assay on Saccharomyces cerevisiae [2], 42.2%; in the assay with Prunus dulcis [3] it was 27.8%; in the assay with Prunus dulcis [4] it was 3.4%; in the assay with Saccharomyces cerevisiae [5] it was 19.4%; with Saccharomyces cerevisiae [6], 19.9%. Further, the inhibition in the assay on Saccharomyces cerevisiae [7] is 21.4%; in the assay on Prunus dulcis [8], 28.4%; in the assay with Saccharomyces cerevisiae [9], 37.6%; in the assay with Prunus dulcis [10], 32.1%; in the assay on Prunus dulcis [11] it was 30.4%; in the assay with Prunus dulcis [12] it was 31.8%. The inhibition was 18.8% in the assay with Saccharomyces cerevisiae [13] and 15.8% in the assay on Saccharomyces cerevisiae [14].
For the molecule `C[C@H]1O[C@H](O[C@H]2[C@H](O)[C@@H](O)[C@@H](O[C@H]3[C@H](O)[C@@H](O)C(O)O[C@@H]3CO)O[C@@H]2CO)[C@H](O)[C@@H](O)[C@@H]1N[C@H]1C=C(CO)[C@@H](O)[C@H](O)[C@H]1O` (some centres undefined) [ACARBOSE], the inhibition with Prunus dulcis [1] worked out at 66%; in the assay with Saccharomyces cerevisiae [2], 74%; in the assay on Prunus dulcis [3], 25%; in the assay on Prunus dulcis [4], 17%; in the assay on Saccharomyces cerevisiae [5], 33%; with Saccharomyces cerevisiae [6], 46%. The inhibition was 60% in the assay on Saccharomyces cerevisiae [7]; 29% in the assay on Prunus dulcis [8]; 63% in the assay on Saccharomyces cerevisiae [9]; 60% in the assay with Prunus dulcis [10]; 39% with Prunus dulcis [11]; 52% in the assay on Prunus dulcis [12]. In addition, the results for the inhibition in the assay with Saccharomyces cerevisiae [13] and in the assay with Saccharomyces cerevisiae [14] were 30% and 22%, respectively. Further, the IC50 in assay [15] was found to be 57.8 µM; in [16], 52.5 µM.
`OC[C@H]1C[C@H](O)[C@@H](O)[C@@H](O)[C@H]1CO`: the inhibition with Prunus dulcis [1] was determined as 30.8%; in the assay on Saccharomyces cerevisiae [2], 42%; with Prunus dulcis [3], 4.98%; in the assay on Prunus dulcis [4] it was 2.2%; in the assay on Saccharomyces cerevisiae [5] it was 19%; in the assay on Saccharomyces cerevisiae [6], 21%. In addition, the inhibition worked out at 31% with Saccharomyces cerevisiae [7]; 12.7% in the assay on Prunus dulcis [8]; 40% with Saccharomyces cerevisiae [9]; 20.2% in the assay with Prunus dulcis [10]; 13.7% in the assay with Prunus dulcis [11]; 19.1% with Prunus dulcis [12]. Also, the figures for the inhibition in the assay with Saccharomyces cerevisiae [13] and in the assay on Saccharomyces cerevisiae [14] were 13% and 10%, respectively.
Turning to `OC[C@H]1C[C@H](O)[C@H](O)[C@H](O)[C@H]1CO`, the inhibition in the assay on Prunus dulcis [1] was 51.8%; in the assay on Saccharomyces cerevisiae [2] it was 25%; in the assay with Prunus dulcis [3] it was 20.4%; with Prunus dulcis [4], 18%; with Saccharomyces cerevisiae [5] it was 14%; in the assay with Saccharomyces cerevisiae [6] it was 19%. Moreover, the inhibition is 20% in the assay on Saccharomyces cerevisiae [7]; 29% in the assay with Prunus dulcis [8]; 22% in the assay with Saccharomyces cerevisiae [9]; 42.7% in the assay on Prunus dulcis [10]; 34.3% in the assay with Prunus dulcis [11]; 37.5% with Prunus dulcis [12]. The inhibition stood at 6% in the assay on Saccharomyces cerevisiae [13] and 2% in the assay on Saccharomyces cerevisiae [14]. Also, in [15], it took 198 µM to reach half-maximal inhibition (IC50).

The values above are taken from ChEMBL document CHEMBL4118245, “Stereoselective synthesis of new rac-quercitols containing hydroxymethyl groups as glucosidase inhibitors” (Bioorg Med Chem Lett, 2018).
